Results as given in ChEMBL document CHEMBL2169796, “Antiproliferative and antimigratory actions of synthetic long chain n-3 monounsaturated fatty acids in breast cancer cells that overexpress cyclooxygenase-2” (J Med Chem, 2012).
Activity calls are given as the source filed them. The rule behind the calls is not given here.

Experiments:
MDA-MB-468 [1] = assay: Proapoptotic activity in human MDA-MB-468 cells assessed as activation of caspase-3 by luminometry; assay type: functional, cell-based
MDA-MB-468 [2] = assay: Antiproliferative activity against human MDA-MB-468 cells after 48 hrs by MTT assay; assay type: functional, cell-based; conditions: MDA-MB-468, 48 h
MDA-MB-468 [3] = assay: Cytotoxicity against human MDA-MB-468 cells assessed as reduction in viable cells after 48 hrs by trypan blue exclusion assay; assay type: functional
In short: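 COX-2-overexpressing MDA-MB-468 transfectants exposed to fatty acids at 20 and 50 μM for 48 h; viable cells counted by trypan blue exclusion, expressed as decrease from control.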

MDA-MB-468 [4] = assay: Antiproliferative activity against human MDA-MB-468 cells after 24 hrs by MTT assay; assay type: functional, cell-based
[5] = target: T1, Prostaglandin G/H synthase 2 (Homo sapiens) (UniProt P35354); assay: Inhibition of peroxidase activity of COX-2 overexpressed in human MDA-MB-468 cells at 50 uM by spectrophotometry; values are per cent of control
T1 sequence (whole entry): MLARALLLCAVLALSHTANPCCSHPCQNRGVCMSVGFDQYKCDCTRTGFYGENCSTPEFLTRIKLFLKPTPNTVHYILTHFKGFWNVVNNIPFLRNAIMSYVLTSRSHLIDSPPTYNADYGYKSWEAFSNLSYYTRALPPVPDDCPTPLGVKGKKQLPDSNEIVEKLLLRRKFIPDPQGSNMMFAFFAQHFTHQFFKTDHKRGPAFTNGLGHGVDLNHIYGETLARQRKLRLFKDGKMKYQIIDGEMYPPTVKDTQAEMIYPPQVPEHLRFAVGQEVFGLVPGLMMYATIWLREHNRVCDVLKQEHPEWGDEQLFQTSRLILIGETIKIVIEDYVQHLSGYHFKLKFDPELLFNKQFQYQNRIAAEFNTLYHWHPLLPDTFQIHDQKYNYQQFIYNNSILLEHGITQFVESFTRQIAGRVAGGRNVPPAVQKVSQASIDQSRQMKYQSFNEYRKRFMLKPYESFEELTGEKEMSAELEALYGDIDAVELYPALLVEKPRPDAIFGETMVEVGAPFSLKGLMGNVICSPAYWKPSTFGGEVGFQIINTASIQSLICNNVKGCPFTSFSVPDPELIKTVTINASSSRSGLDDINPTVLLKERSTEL

MDA-MB-468 [6] = assay: Inhibition of cell invasion in human MDA-MB-468 cells overexpressing COX-2 at 20 uM after 20 hrs by matrigel droplet assay relative to untreated-control; values are per cent of control; conditions: MDA-MB-468, 20 h
MDA-MB-468 [7] = assay: Inhibition of cell invasion in human MDA-MB-468 cells overexpressing COX-2 at 10 uM after 20 hrs by matrigel droplet assay relative to untreated-control; values are per cent of control; conditions: MDA-MB-468, 20 h
[8] = target: T1, Prostaglandin G/H synthase 2 (Homo sapiens); assay: Inhibition of COX-2 overexpressed in human MDA-MB-468 cell lysate assessed as reduction in arachidonic acid-induced PGE2 formation at 50 uM by LC-MS-MS assay; values are per cent of control
[9] = target: T1, Prostaglandin G/H synthase 2 (Homo sapiens); assay: Inhibition of COX2 overexpressed in human MDA-MB-468 cells assessed as reduction in basal PGE2 level at 50 uM over 48 hrs by LC-MS-MS assay relative to control; values are per cent of control
[10] = target: T1, Prostaglandin G/H synthase 2 (Homo sapiens); assay: Inhibition of COX2 overexpressed in human MDA-MB-468 cells assessed as reduction in arachidonic acid-induced PGE2 production at 50 uM over 48 hrs by LC-MS-MS assay relative to control; values are per cent of control
[11] = target: T1, Prostaglandin G/H synthase 2 (Homo sapiens); assay: Inhibition of COX-2 overexpressed in human MDA-MB-468 cell lysate assessed as reduction in arachidonic acid-induced PGE2 formation at 50 uM by LC-MS-MS assay; assay type: cell-free
In short: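 Lysate of confluent COX-2-overexpressing MDA-MB-468 cells incubated with heme (10 μM), arachidonic acid (20 μM) and analogue (50 μM) in Tris-HCl 100 mM pH 8.0; quenched with ice-cold acetonitrile plus PGE2-d4, SPE cleanup, PGE2 quantified by negative-ion ESI LC-MS-MS.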

[12] = target: T1, Prostaglandin G/H synthase 2 (Homo sapiens); assay: Inhibition of COX2 overexpressed in human MDA-MB-468 cells assessed as reduction in basal PGE2 level at 50 uM over 48 hrs by LC-MS-MS assay relative to control; assay type: cell-based
In short: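 Intact COX-2-overexpressing MDA-MB-468 cells given fatty acid (50 μM) for 48 h without added substrate; basal PGE2 in medium measured by LC-MS-MS, as % of control.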

MDA-MB-468 [13] = assay: Inhibition of cell invasion in human MDA-MB-468 cells overexpressing COX-2 at 20 uM after 20 hrs by matrigel droplet assay relative to untreated-control; assay type: functional
In short: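 Cells (3.5 × 10^6/mL) mixed with Matrigel, 20 μL droplets set 5 min at 37 °C, then covered with endothelial growth medium-2 with 10% FBS containing fatty acid (10 or 20 μM) for 20 h at 37 °C, 5% CO2; cells migrating out of droplets counted by phase-contrast microscopy, vs DMSO control.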

Structure (SMILES)	EC50 (MDA-MB-468 [1]) [µM]	IC50 (MDA-MB-468 [2]) [µM]	residual activity [5] [%]	residual activity [8] [%]	residual activity [9] [%]	residual activity [10] [%]	inhibition [11]	inhibition [12]	Activity (MDA-MB-468 [3])	Activity (MDA-MB-468 [4])	level, % of control at 20 µM (MDA-MB-468 [6]) [%]	level, % of control at 10 µM (MDA-MB-468 [7]) [%]	inhibition (MDA-MB-468 [13])
CC/C=C\C/C=C\C/C=C\C/C=C\C/C=C\CCCC(=O)O [ICOSAPENT]	> 100	> 100											
CC/C=C\CCCCCCCCCCCCC(=O)O	69	> 100						inactive	inactive	Dose-dependent effect			inactive
CC/C=C\CCCCCCCCCCCCCCCC(=O)O	43	31	62	42	46				inactive	Dose-dependent effect	75		
CCCCC/C=C\C/C=C\C/C=C\C/C=C\CCCC(=O)O [ARACHIDONIC ACID]	> 100	> 100											
CC/C=C\CCCCCCCCCCCC(=O)O	> 100	> 100						inactive	25%	Dose-dependent effect			inactive
CC/C=C\CCCCCCCCCCCCCC(=O)O	54	> 100						inactive	inactive	Dose-dependent effect			inactive

Now from value to molecule, other results behind:

EC50 (MDA-MB-468 [1]) [µM]	IC50 (MDA-MB-468 [2]) [µM]	residual activity [5] [%]	residual activity [8] [%]	residual activity [9] [%]	residual activity [10] [%]	inhibition [11]	inhibition [12]	Structure (SMILES)	Activity (MDA-MB-468 [3])	Activity (MDA-MB-468 [4])	level, % of control at 20 µM (MDA-MB-468 [6]) [%]	level, % of control at 10 µM (MDA-MB-468 [7]) [%]	inhibition (MDA-MB-468 [13])
26	21	58	42	45	40			CC/C=C\CCCCCCCCCCCCCCCCCC(=O)O	inactive	Dose-dependent effect	48	48	
43	36	71				Active	inactive	CC/C=C\CCCCCCCCCCCCCCC(=O)O	20%	Dose-dependent effect			inactive
12	9.3	54	42	49	40			CC/C=C\CCCCCCCCCCCCCCCCC(=O)O	inactive	Dose-dependent effect	59		
